According to the EternaBench riboswitch data:

Tested on: MS2 coat protein
Assay: apparent Kd, MS2 coat protein; higher = weaker binding; RNA-MaP array; FMN 200 µM where present
In short: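 Stalled E. coli RNA polymerase transcribed the designs on Illumina sequencing-chip clusters. SNAP-549-labelled MS2 coat protein was titrated from 0.7 or 1.5 nM, doubling to 3 µM, without and then with constant ligand, in 100 mM Tris-HCl pH 7.5, 80 mM KCl, 4 mM MgCl2, BSA, DTT, yeast tRNA and Tween-20. Per-cluster binding curves were fitted to green signal normalised to red-channel RNA signal and control-cluster median Fmax. The apparent Kd is the median of the filtered fits.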

[1] = designed as: OFF switch for flavin mononucleotide, no ligand
[2] = ligand present: flavin mononucleotide, designed as: OFF switch for flavin mononucleotide
[3] = designed as: ON switch for flavin mononucleotide, no ligand
[4] = ligand present: flavin mononucleotide, designed as: ON switch for flavin mononucleotide

| Sequence | apparent Kd [1] | apparent Kd [2] | apparent Kd [3] | apparent Kd [4] |
| --- | --- | --- | --- | --- |
| AGAAACUACGAGAAGGACAUAUGAUUAAGACGAAACAUGAGGAUCACCCAUGUAGGAUAUCGUAGUUUCAGGAUCGUGAGAUCA | 7.21 nM | 17.8 nM |  |  |
| UGAUAGCACAGAGGAUAUGCGUAGUGUUAUCUCUACAUGAGGAUCACCCAUGUAGAAGGCUGUGCUAUCUAAGUCGGAAACGAC | 5.95 nM | 9.9 nM |  |  |
| UGUCGGAGCAGAGGAUAUUACAUGAGGAUCACCCAUGUAUGAACCAAUAGCUGGAAACAGCAAUGUAAGAAGGGUGCUCCGACA | 6.09 nM | 13.2 nM |  |  |
| CUGCUCCGUGUAGGAUAUGCAUACUCCCAUUAUGCAGAAGGACAUGAGGAUCACCCAUGUAUGUUAUUAUCACGUGUUGCGUAC | 25.7 nM | 92.2 nM |  |  |
| CUGCCUUAUGUAGGAUAUGCAUAGCGUUGCUAUGCAGAAGGACAUGAGGAUCACCCAUGUAUGUAAUCAAUACAUAUCUGGCAG | 19.8 nM | 122 nM |  |  |
| UACAUGAGGAUCACCCAUGUUUUGUCGUGUAUGGUAUUUAUCUAGGAUAUCGUGUUAUUUAACCACGAGAAGGAGAGUAUCAAU | 27.5 nM | 26.7 nM |  |  |
| AUUUAUAAGUAAGGAUAUCGGUUAUAUUUAAUUCGAGAAGGUACAUGAGGAUCACCCAUGUAAUAAAUAAAUAAAAUUUUUUUU | 36.4 nM | 28.7 nM |  |  |
| UUUGUUGUUGUGAGGAUAUCGUUGUUAUUUUGAAACGAGAAGGCACAUGAGGAUCACCCAUGUUUGUUGUUGGU | 52.1 nM | 195 nM |  |  |
| GUGCCUAACUAGAAGGCAGUAUGCAAAGCAUUCUGAGGAUAUGGGUUCCGGAAACGGACAUGAGGAUCACCCAUGUGGCACAAA |  |  | 312 nM | 20.3 nM |
| AUAUAUUAGUUAGGAUAUCUGUAAUUUAUUGAAACAUGAGGAUCACCCAUGUUCAUAAAUUUAUAGGAGAAGGGAUAGAUAUAU |  |  | 5.17 nM | 5.03 nM |
| CUGCUGGAGCUUCGCUUUGGUCGUACAUGAGGAUCACCCAUGUAGGAUAUGGUAAAAUUCGCCUGCUAGAAGGAUAGAGUGGUC | 67.2 nM | 139 nM |  |  |
| UUACCUUAUGAGAAGGCGAUCAUGAAACAUGAUCGAGGAUAUCAUGUAAACAUGAGGAUCACCCAUGUAUGGGUAUUAUGGUAC |  |  | 86.6 nM | 27.8 nM |
| UUGAGGUGCAAGAAGGAUCACAUGAGGAUCACCCAUGUGAUGUGAAGUCUCGAGAUUUUAUAUCGAUAGGAUAUUGCACCGAAC |  |  | 5.13 nM | 5.33 nM |
| GUAGCAUACGGAGGAUAUUCAUAUAAUAAAUAAACAUGAGGAUCACCCAUGUGGCGAAAGCCUUGGGAGAAGGCCGAAUGCUAC |  |  | 805 nM | 39.8 nM |
| ACAUGAGGAUCACCCAUGUAGAAGGAGAGGGCAGAAUUUACGCAGGAUAUGCAUUUUUGGGAAAAGUAGAAGGGUGAGGGCGGA |  |  | 36.4 nM | 25.2 nM |
| GGUCGUCAAGUCAGGAUAUCGUAUAAUAGAUAUAACGAGAAGGGACAUGAGGAUCACCCAUGUCGUCUCAUCAG | 17.1 nM | 23.7 nM |  |  |
| CAGAGGAUGUAAGGAUAUCGUCAGGAAUACUGACGAGAAGGUACAUGAGGAUCACCCAUGUAUAUGAAAGAUAAUAAACCUCUG | 14.4 nM | 17.2 nM |  |  |
| AUCAUGCUCAAGAAGGACAUGAGGAUCACCCAUGUAGGAUAUUGGGCGGUCACCUCUAGCUUGUGUGUAUCUGAAUACUCCAGG |  |  | 21.1 nM | 7.17 nM |
| AAAAGACAUGAGGAUCACCCAUGUGAAAACGUAGGAGGAUAUGUCGUGAAAAAAGACUUGACAGAAGGCCUGUGUC |  |  | 97.7 nM | 30.8 nM |
| AUACAUGAGGAUCACCCAUGUUACUGGGUCUUUUUAGAACGUAGAAGGAUGAUAUUAUAAAUAUCAUAGGAUAUACUAUAUUGU | 52 nM | 59.5 nM |  |  |
| CAGCGAAAGUAGAAGGCAGUACUGAUACAGUACUGAGGAUAUACAUGAGGAUCACCCAUGUACUUCAGCUGGAAAUAAAUAAAU | 5.94 nM | 6.97 nM |  |  |
| UUAAUUAACAAGAAGGCUUACAUGAGGAUCACCCAUGUUGUACAUGGAUAAAGAGGAUAUUGCUAAUAAUUAUUUUUCUUAAUU | 92.1 nM | 57.5 nM |  |  |
| AACUAAGUAUUAAUGGUGUCUGACAGAAGGCAAUAGGUUGUGACCGACAUGAGGAUCACCCAUGUUGAGGAUAUGUCUAGCUAC | 44.7 nM | 308 nM |  |  |
| CGUUCACAUGAGGAUCACCCAUGUCAGAUUUGGUCAGGAUAUGGUCGGCAUCCGCUAUUGCCAGAAGGGACUGUUG |  |  | 55.3 nM | 36.3 nM |
| CGCUAAUAAAUAGUAAUAAAAGUACAGGAUAUGUUACAUGAGGAUCACCCAUGUAUUGGGUAAGAACAGAAGGGUAUAUUAGCG | 153 nM | 115 nM |  |  |
| UCUCUGCGAGGAUAUACGUGCGCGCGCGCGCGCGCGCGCGUACAUGAGGAUCACCCAUGUAGAAGGCGCUCUGC | 30.8 nM | 28.2 nM |  |  |
| UAAAUUAACAAGAAGGCUAACAUGAGGAUCACCCAUGUUGUACAUGGAUAUAGAGGAUAUUGAUAAUAAUUUUUUAUCAUAAUU | 17.6 nM | 16.5 nM |  |  |
| UGGUACUAGGGAGGAUAUGGGAAGAUACAUGAGGAUCACCCAUGUUUAACAAUGCCGAGAGGCAACUAGAAGGCCCUAGUACCU |  |  | 227 nM | 15.5 nM |

| Sequence | apparent Kd [1] | apparent Kd [2] | apparent Kd [3] | apparent Kd [4] |
| --- | --- | --- | --- | --- |
| GUACCUUAUGAGAAGGCGAUCAUGAAACAUGAUCGAGGAUAUCAUGUAAACAUGAGGAUCACCCAUGUAUGGGUAUUAUGGUAC |  |  | 191 nM | 25.6 nM |
| UCACGGGACUAAGGAUAUACAUGAACCAUUUUUGUAGAAGGUAGAAUGUUUGAUCAUAAACUAAACAUGAGGAUCACCCAUGUU | 23.4 nM | 21 nM |  |  |
| AUUAUGUUAGGAUAUGCUUAUGGUGGAUAGUCCGAUAUGAUGCAGAAGGGACAUGAGGAUCACCCAUGUACUGA | 27.3 nM | 29.5 nM |  |  |
| GGAUCAUAUGUCAGGAUAUGCAGGUCCUUGGAUCUGCAGAAGGGACAUGAGGAUCACCCAUGUCAUGAAGAUCC | 35.6 nM | 202 nM |  |  |
| UGUACUUAUUUUAAUUAUGAUUUACUAGAAGGUAGAUACAUGAGGAUCACCCAUGUUUAGAGUUCUAAGGAUAUAGAUUUUAUC |  |  | 10.3 nM | 10.2 nM |
| GGACGAAGUGUGAGGAUAUGCUGGUCCUUGGAUCAGCAGAAGGCACAUGAGGAUCACCCAUGUGGUAAACGUCC | 114 nM | 746 nM |  |  |
| GGGUACAUCGGAGGAUAUCAUGUAAAUACAUGAGGAUCACCCAUGUCGAUGGAGACAGCGGAGAUUGAGAAGGCCGAUGUACCG |  |  | 105 nM | 190 nM |
| AGCAUGUGAGGAUAUGUGAGCCUCAUCCGAAGGACGAGGGAAUAGAAGGCACAUGAGGAUCACCCAUGUGAUGA | 27.3 nM | 74.3 nM |  |  |
| CUUGGCUAGGAGAAGGGCUAGAGUGUGAUAUAUUUGCCCGCGAGCACAUGAGGAUCACCCAUGUAGCAGGAUAUCCAAGCCGGU | 7.4 nM | 17.4 nM |  |  |
| ACAUGAGGAUCACCCAUGUAAAGCGAGGAUAUUUCACUGCACAUGAGGUUCGCCCAUGUUCUGCGGAAGAAGGUGCAAAUAAUU |  |  |  | 28.1 nM |
| CGGAUUAUGUGAGGAUAUAAUCGUUUCCAUUGAUUAGAAGGCACAUGAGGAUCACCCAUGUGGCAUGUAAUGCCAUGUGACGCU | 442 nM | 41.3 nM |  |  |
| UACCGCUCUGAAGGAUAUCCACUGGGAUGCUGGAUGUAUGAGCGUACAUGAGGAUCACCCAUGUAGGAGAAGGUCAGGCAUUCC | 5.8 nM | 7.84 nM |  |  |
| GGGAGUGGAGGGAAUAACAUGAGGAUCACCCAUGUAUGGGAGAGAAGGCAGGUUGGAGGGCGAUCUGAGGAUAUUUAGACUCUU |  |  | 19.9 nM | 13.5 nM |
| AACAUGGCAGAGGAUAUAGGACGCUGGCAUAAACUAGAAGGCUGCACAUGAGGAUCACCCAUGUGUUCCUAAAC | 21.7 nM | 39.4 nM |  |  |
| UUUUAACAUGAGGAUCACCCAUGUGAGGAUAUCGAAAUUUAUAUUUAUAUUUAUAUUACGAGAAGGCACAUUUU | 84.9 nM | 102 nM |  |  |
| GCAGACGUAGUGAGGAUAUGCUCUACCUCGGUAGAGCAGAAGGCACAUGAGGAUCACCCAUGUGGCUCCUCAUC | 15.6 nM | 21.9 nM |  |  |
| AACAGUACAGGAUAUACAUGAGGAUCACCCAUGUGAGAAUUAAGUGGCGUACCACUAAGUAGAAGGGUACUGGA | 51.6 nM | 151 nM |  |  |
| ACACAGAAAGGAUAUGCAGGGAGAUAAAGCUUCUUGUUCCAACAUGAGGAUCACCCAUGUAGAAGGUUCGAAAA | 32 nM | 99.5 nM |  |  |
| GCUUUAUAGAUCCAUUUUAACAACAUGAGGAUCACCCAUGUGCAGGAUAUCGUUUGUUUUAUAUUCGAGAAGGGCAAAUUCAGC | 32.5 nM | 77.6 nM |  |  |
| AAUGAUUGAUUCCACUUAUACAUGAGGAUCACCCAUGUUAUCGAGGAUAUGCAUUAGAGUGUUUAGCAGAAGGCGAUGUAAUUG | 7.82 nM | 25 nM |  |  |
| AGUAUGCGAGGAUAUACAUGAGGAUCACCCAUGUGAGAGAUAAAAGUGAGAAAGACAAGUAGAAGGCGCGUACA | 61.9 nM | 451 nM |  |  |
| UUUUCCAGGCAGAAGGGUCCUCACAUGAGGAUCACCCAUGUAAACGUGGAUAGGAUAUGCCACUGGGCUCGAUAAGAGUGGUUC |  |  | 640 nM | 128 nM |
| AGUCGGAGCAGAGGAUAUUACAUGAGGAUCACCCAUGUGGAAAAACCAAGCUGGAAACAGCAAUGUAAGAAGGCUGCUCCGACA | 497 nM | 879 nM |  |  |
| CGGUCGAUGUAAGGAUAUCGACUGGAUAACAGUCGAGAAGGUACAUGAGGAUCACCCAUGUAAUCCUAAUAAUAAUAACGACCG | 12.6 nM | 18 nM |  |  |
| CCCGUGUUAGGAUAUACGGCACACCCACCAGCGGGUGUAUAGUAGAAGGAACAUGAGGAUCACCCAUGUAUAAC | 34.9 nM | 51.4 nM |  |  |
| GCAAAGCCUGACAUGAGGAUCACCCAUGUUAGAUUGUUAUGUCAGGAUAUUGUCUAGCCACUAGACAAGAAGGGAUGCUUUGCU |  |  | 384 nM | 32.9 nM |
| AGCUACGUUUCGUAGCAGUGUCAUCGAGAAGGCCUUAUAACAUGAGGAUCACCCAUGUUAACAUGGGAGGAUAUCGAUGAUACA |  |  | 10.5 nM | 5.34 nM |
